High-throughput results from PubChem.
B2AR ag = human beta-2 adrenergic receptor agonism by FAP | actives 0.43% (n = 340,000) | response, % (concentration not given with the values) | Am2.2-beta2AR cells, FAP receptor internalization, flow cytometry | P07550;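 active = response above a set limit, near 3 SD of response in nonfluorescent compounds, cut at about 42% in these data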
Target sequence (P07550 whole entry, looked up): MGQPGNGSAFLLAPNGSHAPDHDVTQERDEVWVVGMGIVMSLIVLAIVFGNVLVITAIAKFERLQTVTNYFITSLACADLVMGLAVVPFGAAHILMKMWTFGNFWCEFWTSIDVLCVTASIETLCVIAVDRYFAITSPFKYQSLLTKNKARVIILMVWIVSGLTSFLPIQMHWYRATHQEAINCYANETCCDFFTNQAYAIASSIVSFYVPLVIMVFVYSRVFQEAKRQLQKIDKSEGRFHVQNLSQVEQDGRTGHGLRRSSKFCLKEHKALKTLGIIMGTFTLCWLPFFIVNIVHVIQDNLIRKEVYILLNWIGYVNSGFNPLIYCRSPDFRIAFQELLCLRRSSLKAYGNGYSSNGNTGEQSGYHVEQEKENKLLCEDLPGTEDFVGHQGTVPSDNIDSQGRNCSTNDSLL
MPTP inh = permeability transition pore inhibition. isolated mouse mitochondria, Ca2+ swelling absorbance, 30 min. inhibition, % at 10 µM. actives 1.4% (n = 360,000);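 active = inhibition of 50% or more, scaled per plate between neutral and stimulator controls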;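 note: 0% = DMSO wells given calcium and 100% = 1 mM EGTA wells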
rCAG RNA binder = r(CAG) repeat RNA binding | TO-PRO-1 dye displacement fluorescence | inhibition, % at 3 µM | actives 1.3% (n = 370,000) | AID 651821;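 active = inhibition above the plate cutoff, the mean of all test compounds on that plate plus 3 SD, cut at about 35% in these data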;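 note: 0% = DMSO alone and 100% = 100 µM mitoxantrone as full dye displacement; higher means more dye released from RNA so lower well fluorescence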
Granule exo inh = lytic granule exocytosis inhibition; TALL-104 LAMP-1 surface exposure, flow cytometry; cells stimulated with thapsigargin and PMA; inhibition, % at 10 µM; actives 0.66% (n = 360,000); AID 651702;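 active = inhibition above about 55%, limit read from the data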
V-ATPase pH = yeast V-ATPase proton transport regulation by pHLuorin. S. cerevisiae, pHLuorin cytosolic pH fluorescence. response, % at 10 µM. actives 0.37% (n = 350,000). AID 504577; in the data active = response mostly above about 7.3%, no sharp cut-off; inactive = mostly below about 5.4%; note: actives read high
T cell modulator = T cell immune modulation candidate. actives 0.068% (n = 330,000). response (vesicle binding), % at 7 µM. 2C CD8+ T cell-vesicle binding, flow cytometry; stronger effect = lower value;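 active = response, share of CD8 T cells binding vesicles, and their 90th percentile fluorescence all below set limits, cut at about 80% in these data, passing the limit was not always enough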;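 note: values below 100% mean blocked vesicle binding to the CD8+ T cells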
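Incubation: binding step 1.5 h, 37 °C, antibody labelling 20 min, ice; system: murine 2C transgenic CD8+ T lymphocytes; technique: cytometric PE anti-B7-1 and Alexa647 anti-CD8 signals after 1% paraformaldehyde fixation; also added: QL9-charged Drosophila Ld/ICAM-1/B7-1 vesicles; control set: naked versus QL9-loaded vesicles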
Rh123 counter = mitochondrial membrane potential, counter-screen; shares compounds with MPTP inh; isolated mitochondria, Rhodamine 123 fluorescence; inhibition, % at 10 µM; actives 78% (n = 5,000); in the data active = inhibition above about 22%;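 note: 0% = DMSO vehicle and 100% = positive control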
MPTP abs DR = dose response confirmation of mitochondrial permeability transition pore inhibitors; IC50, µM; AID 651561; actives 58% (n = 780); shares compounds with MPTP inh; isolated mitochondria swelling, absorbance; in the data active = IC50 below about 20 µM
MPTP counter DR = counter-screen for mitochondrial permeability transition pore inhibitors, dose response. shares compounds with MPTP inh. isolated mitochondria counterscreen, fluorescence read-out. IC50, µM. actives 49% (n = 780); in the data active = IC50 below about 80 µM
Numbers without * were called inactive; i = inactive; · = not tested or not shown. Only some compounds are listed: those with a hit (about 3.8% of all), similar ones and a draw of the others.

SMILES	B2AR ag	MPTP inh	rCAG RNA binder	Granule exo inh	V-ATPase pH	T cell modulator	Rh123 counter	others
N=C1/C(=C/c2coc3ccccc3c2=O)C(=O)N=C2SC(c3ccco3)=NN12	-66	64*	·	5	5	752	71*
COc1cccc(CNc2nc(NCC3CC3)nc3ccsc23)c1	·	21	1	8	·	·	·
Cc1c(Cl)cccc1NCC(=O)Nc1ccc(Cl)cc1F	-1	57*	-2	4	0	267	57*
O=C(COCC(=O)N/N=C/c1ccccc1F)N/N=C/c1ccccc1F	0	1	-4	0	2	205	·
CCCCOCCCNC(=O)C[C@H]1C[C@@]2(C(=O)OCC)CCCC3=C2N(CCC3)C1=O	·	·	-2	·	·	·	·
O=C(NC1C/C(=N/O)c2cc3c(cc21)OCO3)C(F)(F)F (stereo not drawn)	-1	145*	3	1	3	0	-8	MPTP abs DR=>100;MPTP counter DR=>80
O=C1C(NC(=O)N2c3ccccc3C=Cc3ccccc32)CCCCN1Cc1cccc(C(F)(F)F)c1 (stereo not drawn)	·	·	0	·	·	·	·
CN1CCCCC(NC(=O)c2ccc(F)cc2)C1=O (stereo not drawn)	·	·	2	·	·	·	·
Cc1c(O)ccc2c(CN(C)Cc3ccccc3)cc(=O)oc12	8	84*	2	29	-3	393	62*
Cc1cc(C)cc(NC(=O)Nc2ccccc2N2CCCCC2)c1	2	63*	0	-4	-5	322	61*
CCOC(=O)c1cc(NC(=O)COc2ccc([N+](=O)[O-])cc2)cc(C(=O)OCC)c1	-2	50*	5	7	1	287	56*
O=C(OC12CCCN(C1)/C(=C/c1cccc(Cl)c1)C2)c1ccco1 (stereo not drawn)	·	·	5	·	·	·	·
COC(=O)[C@]1(Cc2ccccc2)NC=C(C(=O)c2ccccc2)[C@@H]1c1cccs1	·	·	11	·	·	·	·
CC(C)c1nc(SCc2c(F)cccc2Cl)c2c(=O)n(C)c(=O)n(C)c2n1	4	94*	·	-4	3	669	-6	MPTP abs DR=>100;MPTP counter DR=>80
COCCCN1C(=O)[C@H](CC(=O)N2CCCCC2)[C@]2(C(=O)OC)CCCCC=C12	·	·	1	·	·	·	·
CC(C)c1cc(C(=O)Nc2cc(Br)ccc2O)no1	2	58*	8	-1	7	547	62*
CCN1CCN(Cc2ccc(NC(=O)Nc3ccc(SC)cc3)cc2)CC1	15	52*	-1	0	0	214	-10	MPTP abs DR=i;MPTP counter DR=>80
Cc1ccc(NS(=O)(=O)c2ccc(NC(=O)c3ccccc3C(=O)O)cc2)c(C)c1	-2	3	1	6	-1	822	·
COc1ccc(NC(=O)CCC(=O)c2cccs2)cc1Cl	-1	2	1	0	3	201	·
COc1ccc(C(=O)CSc2nnc(Cn3cnc4ccccc43)o2)cc1	2	84*	11	-2	2	651	66*
CN1CCN(c2ccc(S(=O)(=O)N3CCCCC3)cc2NC(=O)c2ccc3ccccc3c2)CC1	-6	67*	1	4	-3	190	-15	MPTP abs DR=14*;MPTP counter DR=>80
CC(Oc1ccc(Cl)cc1Cl)C(=O)Nc1ccc(S(=O)(=O)Nc2cnc3ccccc3n2)cc1 (stereo not drawn)	·	·	·	·	·	466	·
COC(=O)c1cc2c(c3c4cc(C)ccc4n(S(=O)(=O)c4ccc(C)cc4)c13)C(=O)N(Cc1ccccc1OC)C2	·	·	12	·	·	·	·
COC(=O)c1ccc(NC(=S)NCCC2=CCCCC2)cc1	10	89*	0	-3	-1	307	87*
Cc1ccc(C(NC(=O)C2CCCCC2)c2c(O)ccc3ccccc23)cc1 (stereo not drawn)	2	99*	10	-4	-2	388	80*
SMILES	B2AR ag	MPTP inh	rCAG RNA binder	Granule exo inh	V-ATPase pH	T cell modulator	Rh123 counter	others
COc1ccc(COC(=O)c2cccc(S(=O)(=O)N3CCN(C(C)=O)CC3)c2)cc1F	3	56*	-5	-5	-2	327	45*
CCn1c2ccccc2c2cc(NC(=O)COC(=O)c3ccc(F)cc3Cl)ccc21	·	·	6	·	·	·	·
O=C(CN1CCc2onc(-c3cccc(-n4cc(CO)nn4)c3)c2C1=O)N1CCOCC1	·	·	2	·	·	·	·
COc1ccc(OC)c(C(=O)CSc2nnc(SCc3cccc4ccccc34)s2)c1	·	·	9	·	·	·	·
O=C(NCCN1C(=O)S/C(=C\c2cccnc2)C1=O)c1ccc([N+](=O)[O-])s1	3	1	-1	-2	4	306	·
CCOc1ccc2[nH]c3c(NCCC(C)C)ncnc3c2c1	17	78*	6	35	3	152	67*
CCCN1C(=O)c2n[nH]c(C)c2C1c1ccc2c(c1)OCO2 (stereo not drawn)	·	·	0	·	·	·	·
Cc1cccc(OCCCCc2c(C)n[nH]c2C)c1C	3	54*	-5	-1	0	509	83*
CCN(CC)CCOC(=O)c1ccc(N/C=C(/C#N)c2nc(-c3ccc4c(c3)OCO4)cs2)cc1	5	-1	13	24	-51	503	·
CSc1nc(N)nc(SCC(=O)Nc2ccc(Cl)cc2)c1C#N	-12	85*	22	-2	-2	781	82*
CCC(=O)NC(=S)Nc1ccc(NC(=O)COc2ccc(Cl)c(C)c2)cc1	-22	0	10	-8	14	442	·
COc1ccc(/C=C2/C(=O)N(Cc3ccccc3)N=C2C)cc1	18	0	4	1	1	922	·
Cc1ccc(NC(=O)CSc2nnc(-c3ccccc3F)n2-c2ccccc2)c(C)c1	·	·	-1	·	·	·	·
O=C(Nc1ccc(F)cc1)C1C2CCC3C(CCC21)C3(Cl)Cl (stereo not drawn)	6	62*	-4	8	-6	348	74*
Clc1ccc2c(N/N=C/c3cccc(Br)c3)ccnc2c1	46*	62*	14	74*	1	265	94*
CC(=O)Nc1nc2ncccn2c1-c1ccc(C)cc1	·	·	-1	·	·	·	·
COC(=O)[C@]12C[C@H](CC(=O)N3CCN(C(=O)c4ccco4)CC3)C(=O)N(CCC3=CCCCC3)C1=C[C@H](COCc1ccccc1)O[C@@H]2C	·	·	5	·	·	·	·
CCOc1ccc(NC(=S)Nc2ccc(Br)cc2Cl)cc1	4	8	0	-5	1	551	·
COc1ccc(CCN2C(=O)CSC2=Nc2ccc(C(C)C)cc2)cc1OC	10	90*	-4	1	0	97	94*
Cc1nn(-c2cc(C(F)(F)F)ccc2Cl)c2nc(C(Cl)(Cl)Cl)[nH]c(=O)c12	2	78*	23	-3	4	436	82*
